This passage reports self-cleavage results from the RNAGym collection of RNA variant scans (doi:10.1002/anie.201605470).

The labels stand for the following.
B1: Osa-1-4 twister ribozyme (parent)
chain: CCGCCUAACACUGCCAAUGCCGGUCCCAAGCCCGGAUAAAAGUGGAGGGGGCGG

In this data set the parent is B1. As to the kind of experiment: self-cleavage, relative activity (ratio to wild type); higher = more cleavage; co-transcriptional. In short, it runs like this: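 A DNA template was synthesised for a 54-nucleotide twister ribozyme from Oryza sativa, with 97 % wild-type base and 1 % of each other base at each of the 48 positions downstream of the cleavage site. The ribozyme cleaved itself co-transcriptionally during 2 h of in vitro transcription at 37 °C. Reverse transcription with a template-switching oligonucleotide, PCR amplification and deep sequencing followed, and cleavage status came from reads with or without upstream sequence. Relative activity is the fraction cleaved normalised to wild type.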
With CCGCCUAACACUGCCAAUGCCGGUCCCAAGCCCGGUUAAAAGUGGAGGGGGCGG, the self-cleavage was determined as 1.03.

As for CCGCCUAACACUGACAAUGCCGGUCCCAAGCCCGGUUAAAAGUGGAGGGGGCGG, the self-cleavage amounted to 0.07.

Consider CCGCCUAACACUGUCAAUGCCGGUCCCAAGCCCGGUUAAAAGUGGAGGGGGCGG, for which the self-cleavage is 0.5.

For CCGCCUAACACUGGCAAUGCCGGUCCCAAGCCCGGUUAAAAGUGGAGGGGGCGG, the self-cleavage is 0.13.

In the case of CCGCCUAACACUGCCAAUGCCGGUCCCAAGCCCGGUUAAUAGUGGAGGGGGCGG, the self-cleavage stood at 0.63.

For CCGCCUAACACUGCCAAUGCCGGUCCCAAGCCCGGUUAACAGUGGAGGGGGCGG, the self-cleavage was found to be 0.08.

With CCGCCUAACACUGCCAAUGCCGGUCCCAAGCCCGGUUAAGAGUGGAGGGGGCGG, the self-cleavage is 0.84.

On to CCGCCUAACACUGCCAAUGCCGGUCCCAAGCCCGGUUCAAAGUGGAGGGGGCGG, for which the self-cleavage amounted to 1.02.

As to CCGCCUAACACUGCCAAUGCCGGUCCCAAGCCCGGUUGAAAGUGGAGGGGGCGG, the self-cleavage came to 1.

CCGCCUAACACUGCCAAUGCCGGUCCCAAGCCCGGUUUAAAGUGGAGGGGGCGG: the self-cleavage worked out at 0.97.

As to CCGCCUAACACUGCCAAUGCCGGUGCCAAGCCCGGUUAAAAGUGGAGGGGGCGG, the self-cleavage worked out at 0.1.

On to CCGCCUAACACUGCCAAUGCCGGUACCAAGCCCGGUUAAAAGUGGAGGGGGCGG, for which the self-cleavage came out at 0.12.

CCGCCUAACACUGCCAAUGCCGGUUCCAAGCCCGGUUAAAAGUGGAGGGGGCGG: the self-cleavage is 0.92.

In the case of CCGCCUAACACGGCCAAUGCCGGUCCCAAGCCCGGGUAAAAGUGGAGGGGGCGG, the self-cleavage was determined as 0.39.

Consider CCGCCUAACACCGCCAAUGCCGGUCCCAAGCCCGGGUAAAAGUGGAGGGGGCGG, for which the self-cleavage is 0.69.

As to CCGCCUAACACAGCCAAUGCCGGUCCCAAGCCCGGGUAAAAGUGGAGGGGGCGG, the self-cleavage turned out to be 0.99.

Take CCGCCUAACACUGCCAAUGCUGGUCCCAAGCCCGGUUAAAAGUGGAGGGGGCGG: the self-cleavage stood at 1.04.

Regarding CCGCCUAACACUGCCAAUGCGGGUCCCAAGCCCGGUUAAAAGUGGAGGGGGCGG, the self-cleavage was 0.1.

With CCGCCUAACACUGCCAAUGCAGGUCCCAAGCCCGGUUAAAAGUGGAGGGGGCGG, the self-cleavage is 0.91.

For the variant CCGCCUAACACUGCCAAUGCCGGUCCCAAGCCAGGUUAAAAGUGGAGGGGGCGG, the self-cleavage was found to be 0.24.

For the variant CCGCCUAACACUGCCAAUGCCGGUCCCAAGCCUGGUUAAAAGUGGAGGGGGCGG, the self-cleavage was determined as 0.89.

CCGCCUAACACUGCCAAUGCCGGUCCCAAGCCGGGUUAAAAGUGGAGGGGGCGG: the self-cleavage is 0.08.

For the variant CCGCCUAACACUGCAAAUGCCGGUCCCAAGCCCGGUUAAAAGUGGAGGGGGCGG, the self-cleavage turned out to be 0.51.

With CCGCCUAACACUGCGAAUGCCGGUCCCAAGCCCGGUUAAAAGUGGAGGGGGCGG, the self-cleavage stood at 0.4.

For CCGCCUAACACUGCUAAUGCCGGUCCCAAGCCCGGUUAAAAGUGGAGGGGGCGG, the self-cleavage came out at 0.31.

Take CCGCCUAACACUGCCAAUGCCGGUCCCAAGCCCGGUUAAAAGUGGAGGGGGUGG: the self-cleavage is 1.06.

Take CCGCCUAACACUGCCAAUGCCGGUCCCAAGCCCGGUUAAAAGUGGAGGGGGGGG: the self-cleavage stood at 1.06.

For the variant CCGCCUAACACUGCCAAUGCCGGUCCCAAGCCCGGUUAAAAGUGGAGGGGGAGG, the self-cleavage came to 1.04.

For the variant CCGCCUAACACUGCCAAUGCCGGUCCCAAGCCCGGGUAAAAGGGGAGGGGGCGG, the self-cleavage came out at 0.64.

For CCGCCUAACACUGCCAAUGCCGGUCCCAAGCCCGGGUAAAAGCGGAGGGGGCGG, the self-cleavage is 0.74.

As for CCGCCUAACACUGCCAAUGCCGGUCCCAAGCCCGGGUAAAAGAGGAGGGGGCGG, the self-cleavage worked out at 0.92.

Regarding CCGCCUAACACUGCCAAUCCCGGUCCCAAGCCCGGUUAAAAGUGGAGGGGGCGG, the self-cleavage is 0.67.

Consider CCGCCUAACACUGCCAAUUCCGGUCCCAAGCCCGGUUAAAAGUGGAGGGGGCGG, for which the self-cleavage was 0.93.

Take CCGCCUAACACUGCCAAUACCGGUCCCAAGCCCGGUUAAAAGUGGAGGGGGCGG: the self-cleavage worked out at 0.48.

For CCGCCUACCACUGCCAAUGCCGGUCCCAAGCCCGGUUAAAAGUGGAGGGGGCGG, the self-cleavage was determined as 0.09.

Regarding CCGCCUAUCACUGCCAAUGCCGGUCCCAAGCCCGGUUAAAAGUGGAGGGGGCGG, the self-cleavage turned out to be 0.34.

Take CCGCCUAGCACUGCCAAUGCCGGUCCCAAGCCCGGUUAAAAGUGGAGGGGGCGG: the self-cleavage was found to be 0.71.

Turning to CCGCCUAACACUGCCAAUGCCGGUCCCAAGCCCGGUUAAAGGUGGAGGGGGCGG, the self-cleavage came out at 0.68.

CCGCCUAACACUGCCAAUGCCGGUCCCAAGCCCGGUUAAACGUGGAGGGGGCGG: the self-cleavage was 0.99.

CCGCCUAACACUGCCAAUGCCGGUCCCAAGCCCGGUUAAAUGUGGAGGGGGCGG: the self-cleavage came to 1.02.

As to CCGCCUAACACUGCCAAUGCCGAUCCCAAGCCCGGUUAAAAGUGGAGGGGGCGG, the self-cleavage is 0.72.

With CCGCCUAACACUGCCAAUGCCGCUCCCAAGCCCGGUUAAAAGUGGAGGGGGCGG, the self-cleavage was found to be 0.05.

Consider CCGCCUAACACUGCCAAUGCCGUUCCCAAGCCCGGUUAAAAGUGGAGGGGGCGG, for which the self-cleavage was determined as 0.18.

As for CCGCCUAACACUGCCAAUGCCGGUCCCAAGCCCGGGAAAAAGUGGAGGGGGCGG, the self-cleavage was 1.02.

As to CCGCCUAACACUGCCAAUGCCGGUCCCAAGCCCGGGCAAAAGUGGAGGGGGCGG, the self-cleavage was 1.04.

Take CCGCCUAACACUGCCAAUGCCGGUCCCAAGCCCGGGGAAAAGUGGAGGGGGCGG: the self-cleavage worked out at 1.03.

Regarding CCGCCUAACACUGCCAAUGCCGGUCCCAAGCCCGGGUAAAAGUGGAGGGGUCGG, the self-cleavage worked out at 0.37.

With CCGCCUAACACUGCCAAUGGCGGUCCCAAGCCCGGUUAAAAGUGGAGGGGGCGG, the self-cleavage came to 0.19.
